Activity calls are given as the source filed them.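 Rule for the calls: active = compounds whose fitted half-maximal growth inhibition concentration is at most ten times the top tested dose; inconclusive = flat curve with 30 to 70% inhibition, or poor fit; inactive = the rest.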

The source of these data is PubChem BioAssay AID504502 (Broad Institute, 2011).

Test [1] deals with C. albicans CaCi-2 + fluconazole, Alamar Blue growth, 48 h. Description: antifungal growth reduction in resistant isolate – CaCi-2, fluconazole present, retest, powder, set 6, confirmation (AID 504502). The method, boiled down: (§1)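 Assay system: Candida albicans CaCi-2, clinical isolate resistant to fluconazole; input: fungal inoculum at starting OD600 of 0.00015; probe or stimulus: fluconazole 8 µg/mL; times: 48 h growth at 37 °C, 2 h dye step; technique: Alamar Blue fluorescence at 1:200 final, excitation 544 nm, emission 590 nm; benchmarks: geldanamycin as positive control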

Test in test [2]: as above
Particulars: C. albicans CaCi-2 + fluconazole, Alamar Blue growth, 48 h; at 12 µM (top of the series). The method in brief:
as §1
(The colour change of resazurin is a common sign of viable cells or microbes.)

The term AC50 denotes the midpoint of the concentration-response curve, whichever way the signal moves. As to `O=C(Cn1c2ccccc2c2nc3n(c(=O)c21)CCS3)N1CCC(F)(F)C1`, the AC50 in test [1] was 3700 nM.
Turning to `CC1CCN(CCn2c3ccccc3c3nc4n(c(=O)c32)CCS4)CC1`, in test [2], the activity change, negative = inhibition is -9.05% (inactive).
Turning to `O=C(Cn1c2ccccc2c2nc3n(c(=O)c21)CCS3)N1CC=CC1`, the concentration at half-maximal activity (AC50) in test [1] is 821 nM.
In the case of `COC(=O)Cn1nc(C(C)(C)C)c2ccccc21`, the activity change, negative = inhibition in test [2] was 3% (inactive).
In the case of `COC(=O)n1nc(-c2ccccc2)c2ccccc21`, the activity change, negative = inhibition in test [2] is 10.4% (inactive).
Consider `O=C(Cn1c2ccccc2c2nc3n(c(=O)c21)CCS3)N1CCCCC1`, for which the AC50 in test [1] is 1250 nM.
For `COC(=O)Cn1nc(-c2cccnc2)c2ccccc21`, the activity change, negative = inhibition in test [2] is -23.4% (inactive).
Regarding `COC(=O)Cn1nc(-c2cccc(F)c2)c2ccccc21`, the AC50 in test [1] was 1170 nM.
As for `COC(=O)Cn1nc(-c2cccc(C)c2)c2ccccc21`, the AC50 in test [1] was 646 nM.
Take `COC(=O)Cn1c2ccc(F)cc2c2nc3n(c(=O)c21)CCS3`: in test [1], the AC50 is 2080 nM.
For the compound `COC(=O)Cn1nc(-c2ccccc2)c2cccnc21`, in test [2], the activity change, negative = inhibition is -41.1% (inactive).
In the case of `O=C(Cn1c2ccccc2c2nc3n(c(=O)c21)CCS3)N1CCC(F)(F)CC1`, the concentration at half-maximal activity (AC50) in test [1] is 1470 nM.
With `COC(=O)Cn1nc(C2CC2)c2ccccc21`, in test [2], the activity change, negative = inhibition is 0.132% (inactive).
As to `COC(=O)Cn1nc(-c2cnco2)c2ccccc21`, the activity change, negative = inhibition in test [2] was -10.5% (inactive).
As to `CC1(O)CN(C(=O)Cn2c3ccccc3c3nc4n(c(=O)c32)CCS4)C1`, in test [2], the activity change, negative = inhibition was -0.117% (inactive).
Consider `O=C(Cn1c2ccccc2c2nc3n(c(=O)c21)CCS3)N1CCCC1`, for which the AC50 in test [1] is 795 nM.
Take `CCc1nn(CC(=O)OC)c2ccccc12`: the activity change, negative = inhibition in test [2] is 6.18% (inactive).
Consider `O=C(Cn1c2ccc(F)cc2c2nc3n(c(=O)c21)CCS3)N1CCCC1`, for which the AC50 in test [1] was 298 nM.
Still for that read-out and setting: for `O=C(Cn1c2ccc(F)cc2c2nc3n(c(=O)c21)CCS3)N1CCC(F)(F)C1` the value was 717 nM.
Turning to `O=C(O)Cn1c2ccc(F)cc2c2nc3n(c(=O)c21)CCS3`, the activity change, negative = inhibition in test [2] is 0.059% (inactive).
As to `CN1CCN(C(=O)Cn2c3ccccc3c3nc4n(c(=O)c32)CCS4)CC1`, in test [1], the AC50 is 4740 nM.
In the case of `COC(=O)Cn1nc(C2CCCCC2)c2ccccc21`, the AC50 in test [1] is 1800 nM.
With `O=C(Cn1c2ccc(F)cc2c2nc3n(c(=O)c21)CCS3)N1CC=CC1`, the AC50 in test [1] is 276 nM.
`COC(=O)Cn1nc(-c2cccc(OC)c2)c2ccccc21`: the AC50 in test [1] was 348 nM.
Regarding `O=C(O)Cn1c2ccccc2c2nc3n(c(=O)c21)CCS3`, the activity change, negative = inhibition in test [2] was -8.34% (inactive).
Turning to `O=C(Cn1c2ccc(F)cc2c2nc3n(c(=O)c21)CCS3)N1CCC(F)(F)CC1`, the AC50 in test [1] is 391 nM.
